Measurements published in PMC6745892 (Journal of Medicinal Chemistry, 2019).

Columns and labels:
DAGL-α = target: T1, DAGL-α (Mus musculus, UniProt Q6WQJ1); type: biochemical; conditions: ratio of kinact versus KT109 and DH376
T1 sequence (Q6WQJ1 1-1044): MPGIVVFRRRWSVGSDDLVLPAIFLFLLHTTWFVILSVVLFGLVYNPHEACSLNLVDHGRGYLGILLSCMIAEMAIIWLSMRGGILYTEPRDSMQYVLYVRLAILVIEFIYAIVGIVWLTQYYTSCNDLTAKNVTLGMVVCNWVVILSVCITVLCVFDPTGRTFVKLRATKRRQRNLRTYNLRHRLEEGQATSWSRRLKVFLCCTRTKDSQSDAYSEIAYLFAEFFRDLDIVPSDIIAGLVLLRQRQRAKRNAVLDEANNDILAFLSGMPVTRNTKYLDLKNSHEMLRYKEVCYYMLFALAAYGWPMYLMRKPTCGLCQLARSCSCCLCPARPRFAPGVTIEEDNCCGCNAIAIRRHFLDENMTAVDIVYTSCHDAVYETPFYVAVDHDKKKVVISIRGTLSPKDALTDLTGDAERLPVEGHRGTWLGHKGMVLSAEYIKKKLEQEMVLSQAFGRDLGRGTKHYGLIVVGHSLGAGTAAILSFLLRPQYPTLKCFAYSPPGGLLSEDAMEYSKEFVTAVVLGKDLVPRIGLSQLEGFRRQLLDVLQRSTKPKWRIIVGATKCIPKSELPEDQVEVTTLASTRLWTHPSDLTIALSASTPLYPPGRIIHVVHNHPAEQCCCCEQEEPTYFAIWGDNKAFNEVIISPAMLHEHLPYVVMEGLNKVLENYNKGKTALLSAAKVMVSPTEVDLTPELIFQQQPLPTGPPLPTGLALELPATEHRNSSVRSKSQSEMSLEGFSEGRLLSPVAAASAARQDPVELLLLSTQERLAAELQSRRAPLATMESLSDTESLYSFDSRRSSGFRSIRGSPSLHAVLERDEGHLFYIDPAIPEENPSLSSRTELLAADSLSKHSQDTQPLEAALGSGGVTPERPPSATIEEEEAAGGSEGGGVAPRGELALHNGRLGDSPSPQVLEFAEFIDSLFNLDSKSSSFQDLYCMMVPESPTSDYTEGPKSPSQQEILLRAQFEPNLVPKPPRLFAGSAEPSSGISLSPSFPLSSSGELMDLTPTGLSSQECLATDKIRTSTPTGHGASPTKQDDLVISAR

mDAGL-α = target: T2, mDAGL-α (Mus musculus, UniProt Q6WQJ1); assay: Standard PNP-butyrate surrogate substrate assay; type: biochemical
T2 sequence (Q6WQJ1 1-1044): T1 sequence (Q6WQJ1 1-1044)
In short: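 Membrane fraction of HEK293T cells transiently transfected with mDAGL-α, 0.05 μg/μL final, in 50 mM Hepes pH 7.2. Inhibitor in DMSO preincubated 20 min, then PNP-butyrate added (0.3 mM final; 5% DMSO final). OD 420 nm read after 30 min at 20 °C. Data corrected for 10 μM THL background and normalized to DMSO control. N = 2, n = 2; plates kept if Z′ > 0.6.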

In the case of O=C(N1CCCC[C@@H]1Cc1ccccc1)n1cc(C(O)(c2ccc(F)cc2)c2ccc(F)cc2)nn1 [Compound 2, (R)-(2-Benzylpiperidin-1-yl)(4-(bis(4-fluorophenyl)(hydroxy)methyl)-1H-1,2,3-triazol-1-yl)methanone], the “inactivation rate (kinact) times higher than for KT109 and DH376” value (DAGL-α) is reported as 2–3 times and the “potency in the standard surrogate substrate assay (in words)” value (mDAGL-α) is reported as “low nanomolar”.
With O=C(N1CCCC[C@@H]1Cc1ccccc1)n1ncc(C(O)(c2ccc(F)cc2)c2ccc(F)cc2)n1 [Compound 1, (R)-(2-Benzylpiperidin-1-yl)(4-(bis(4-fluorophenyl)(hydroxy)methyl)-2H-1,2,3-triazol-2-yl)methanone] the “inactivation rate (kinact) times higher than for KT109 and DH376” value (DAGL-α) was 2–3 times and the “potency in the standard surrogate substrate assay (in words)” value (mDAGL-α) was “low nanomolar”.
